# Bioassay records from PubChem BioAssay.
# In the library only some 2% were active in any assay of this set; here they are far more common.
# dFosB act = mouse delta FosB homodimer activation; P13346; purified delta FosB, TAMRA-CDK5 oligo fluorescence polarization; percent of positive-control signal above neutral wells; activation, % at 25 µM; hit rate 0.99% among 340,000;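 active = mean activation above about 17%, with every replicate also reaching it, limit read from the data, passing the limit was not always enough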
# Target sequence (P13346 whole entry, looked up): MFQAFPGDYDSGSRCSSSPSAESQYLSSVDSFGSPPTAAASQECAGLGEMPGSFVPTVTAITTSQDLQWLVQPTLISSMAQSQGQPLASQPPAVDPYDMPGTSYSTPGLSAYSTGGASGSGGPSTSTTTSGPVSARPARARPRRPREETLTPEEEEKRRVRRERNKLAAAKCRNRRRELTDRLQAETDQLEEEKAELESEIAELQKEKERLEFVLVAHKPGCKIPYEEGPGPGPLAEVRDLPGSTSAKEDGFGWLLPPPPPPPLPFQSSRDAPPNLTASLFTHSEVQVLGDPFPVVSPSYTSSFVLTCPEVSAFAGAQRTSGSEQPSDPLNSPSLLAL
# CAL PDZ FP-1 = human CAL PDZ-peptide interaction inhibition. Q9HD26. AID 504414. hit rate 0.02% among 330,000. inhibition, % at 20 µM. purified CAL PDZ, TMR-peptide fluorescence polarization, 1 h;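 active = highest replicate inhibition of at least 40%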;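 note: plate controls were DMSO neutral control wells for no effect and unlabeled competitor peptide control wells for full effect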
#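 Assay system – tagged CAL PDZ protein CerCALP, purified · Timing – 1 h at RT · Compound – single point, 20 µM · Measured by – fluorescence polarization from S- and P-plane intensities, G-factor corrected · Evaluation – inhibition from polarization loss · Probe or stimulus – TMR reporter peptide T*-PRC34 · Buffer or medium – pH 7.4 phosphate-saline buffer, reducing agent, detergent, IgG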
# CAL PDZ FP-2 = inhibitors of human CAL PDZ peptide binding; purified CAL PDZ, TMR-peptide fluorescence polarization, 1 h; inhibition, % at 24.9 µM; AID 602252; hit rate 0.92% among 300,000;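 active = mean inhibition of at least 30% with at least half of replicates also reaching 30%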;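 note: 0% = DMSO neutral control and 100% = excess unlabeled competitor peptide PRC23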
# NTR1 agonist = agonists of human neurotensin receptor NTR1. hit rate 0.17% among 330,000. P30989. NTR1-U2OS beta-arrestin-GFP spot imaging, agonist mode. activation, % at 20 µM;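 active = activation at or above 40% of the spot to cytoplasm intensity ratio, with at least 20 cells analyzed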;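 note: 0% = DMSO without peptide and 100% = 100 nM NTR1 peptide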
# PKA-R2B act = PKA-R2B complex activation; P22694+P31323; PKA-R2B holoenzyme dissociation, Cy5-IP20 fluorescence polarization; R2B truncated from residue 108, S112A mutant; 0% DMSO only, 100% 113 µM cGMP; activation, % at 11.4 µM; hit rate 0.079% among 340,000; AID 504700;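 active = activation above a cutoff set at the mean over all compounds plus 3 SD, cut at about 18% in these data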;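 note: higher means more holoenzyme dissociation and a rise in polarization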
# PKA-R1A act = activates the PKA-R1A holoenzyme complex. P00514+P68181. hit rate 0.083% among 340,000. PKA-R1A dissociation, Cy5-IP20 fluorescence polarization; scaled: DMSO 0%, 113 µM cGMP 100%. activation, % at 11.4 µM. AID 504707;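 active = percent activation above the mean of all tested compounds plus 3 SD, cut at about 19% in these data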;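 note: higher means more PKAc released from R1A so a rise in polarization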
# Starred values were filed as active, the others as inactive; · = not tested or not shown; + = active, no number.
SMILES,dFosB act,CAL PDZ FP-1,CAL PDZ FP-2,NTR1 agonist,PKA-R2B act,PKA-R1A act
O=C(N/N=C/c1ccc2c(c1)OCO2)c1sc2cc(Cl)ccc2c1Cl,-4.3,1.1,-1.5,0.8,-6.3,-4.4
N#C/C(=C/c1cn[nH]c1-c1ccc(Br)cc1)C(=O)O,-6.0,-1.5,32.9*,0.1,5.7,-3.8
O=C(Nc1ccncc1)C1c2ccccc2Oc2ccccc21,0.3,-3.4,-1.3,0.0,-1.8,-3.5
COc1ccc(C2CC(c3ccccc3OC(C)=O)=NN2C(=O)/C=C/c2ccccc2)cc1 (centres undefined),-11.3,-0.6,51.7*,1.5,-9.0,-8.0
CCOc1ccccc1OCCCC(=O)N1CCN(S(=O)(=O)c2ccccc2C#N)CC1,·,·,·,·,-3.8,2.3
Cc1ccc(NC(=O)c2cc(NC(=O)c3ccccc3C(=O)O)ccc2N2CCCCC2)cc1,-13.7,-3.3,50.7*,17.8,-5.4,-11.9
CN(C)c1ccc(C=c2c3cc([N+](=O)[O-])ccc3n3c2cc(-c2ccccc2)[n+]3C)cc1,14.1,9.1,2.4,·,0.6,0.4
CN(C)S(=O)(=O)c1cccc(NC(=O)c2ccc(NS(=O)(=O)c3cccs3)cc2)c1,-8.9,-2.4,-3.4,0.5,-1.0,-0.6
COc1cc(N)c(C(=O)c2nccc3cc(OC)c(OC)cc23)cc1OC,5.2,0.6,5.4,0.9,4.4,4.4
CCc1ccc(/C=C2/Sc3ccccc3N(CC(=O)NCC3CCCO3)C2=O)cc1 (centres undefined),-18.5,-3.0,-3.5,1.0,-4.7,-10.9
COc1ccc2sc(N(CCCN(C)C)C(=O)c3ccc(C(=O)c4ccccc4)cc3)nc2c1,21.7*,-2.5,·,19.1,-12.0,0.3
CC1CCc2cc(F)ccc2N1C(=O)c1cccs1 (centres undefined),0.7,-1.1,31.6*,0.2,-5.9,-10.3
C[C@@H]1CN([C@H](C)CO)C(=O)CCCn2nncc2CO[C@H]1CN(C)C(=O)Nc1cccc2ccccc12,·,·,·,·,2.1,-0.3
CN(/C=C/c1c([N+](=O)[O-])c(=O)n(C)c(=O)n1C)c1ccccc1,-0.4,-7.2,86.2*,-0.7,-8.7,-4.9
CCCCn1c(N)c(N(CCOC)C(=O)c2cnc(C)cn2)c(=O)[nH]c1=O,4.1,-1.6,37.7*,-0.2,0.9,-3.2
COc1ccc(C2N(c3cc(C)on3)C(=O)C3CCCN32)cc1OC (centres undefined),-3.1,-0.2,50.8*,-0.7,-1.6,-12.9
O=C(NCC(=O)N1CCOCC1)c1ccc(Br)o1,-7.5,-1.9,-4.3,-0.6,-7.5,-2.2
COC(=O)C1(C)CCCC2(C)c3cc(OC)ccc3C(=O)C(Br)C12 (centres undefined),·,·,·,·,-4.6,-3.5
COC(=O)c1ccccc1NC(=S)N1CCN(C2CCCCC2)CC1,-3.1,-0.7,60.8*,1.3,-2.4,-9.1
Nc1ccc(Cn2ccc3c4c(N)nc(N)nc4ccc32)cc1,157.8*,3.9,1.8,·,-4.2,0.0
Nc1ccc(S(=O)(=O)NN=Cc2ccccc2[N+](=O)[O-])cc1,-4.3,0.1,-1.1,·,-4.2,-6.7
O=C(Cn1[nH]c(=O)c2ccccc2c1=O)OCC(=O)N1CCCc2ccccc21,-8.6,-2.2,69.3*,1.6,0.5,6.3
CC(C)C1Nc2ccc(C(=O)O)cc2C2C=CCC21 (centres undefined),-15.2,-2.2,-5.2,0.0,4.0,3.8
Cc1nc(Nc2ccc(C(=O)O)cc2)sc1-c1ccccc1,-6.1,-0.3,55.9*,1.2,-9.1,5.9
Cc1ccc(/C=N/Nc2cc(C)nc(N3CCOCC3)n2)cc1,-2.5,-0.5,-5.4,3.7,-8.5,-5.9
SMILES,dFosB act,CAL PDZ FP-1,CAL PDZ FP-2,NTR1 agonist,PKA-R2B act,PKA-R1A act
C#CCOCCOCCOCCNc1nc(N2CCN(C(=O)[C@H](CCCCN)n3cc([C@@H](N)C(C)CC)nn3)CC2)nc(N2CCN(C(=O)[C@H](Cc3cc4ccccc4[nH]3)n3cc([C@@H](N)CC(C)C)nn3)CC2)n1 (some centres undefined),34.4*,-0.4,1.7,4.0,-7.7,-3.2
CN(CC(=O)Nc1ccc(Cl)cc1)S(=O)(=O)c1ccc2c(c1)n(C)c(=O)c(=O)n2C,12.5,-1.4,+,0.8,4.4,-4.1
C/C(=N\NC(=S)NC1CCCCC1)c1c(F)cccc1F,-6.7,-0.2,43.7*,4.6,-2.6,-11.1
O=C(Cn1[nH]c(=O)c2ccccc2c1=O)OCC(=O)N1CCc2ccccc2C1,-9.0,-1.6,·,-0.1,-7.4,-11.2
CC(NC(=O)CNC(=O)c1ccco1)c1ccccc1 (centres undefined),3.3,-2.1,-7.5,0.2,-4.5,-5.8
O=C(CCNC(=O)c1ccc([N+](=O)[O-])cc1)NNC(=O)c1ccccc1F,-7.2,-1.3,-3.5,-1.1,2.1,4.5
CC1CCN(CCC(=O)N/N=C/c2ccc([N+](=O)[O-])cc2)CC1,6.6,1.0,162.6*,0.3,6.5,-0.6
OC[C@H]1O[C@@](CO)(O[C@H]2O[C@H](CO)[C@@H](O)[C@H](O)[C@H]2O)[C@@H](O[C@H]2O[C@H](CO)[C@@H](O)[C@H](O)[C@H]2O)[C@@H]1O,3.7,-0.8,5.3,·,-7.4,-8.8
CCCCc1nc2cc(C(=O)N3CCCCC3CCNC(C)=O)ccc2o1 (centres undefined),-9.8,-0.4,-4.6,0.3,-12.2,2.0
O=C(Cc1n[nH]c(=O)c2ccccc12)OCC(=O)c1ccc(F)cc1,-3.5,-0.7,-1.9,1.4,-5.4,2.4
CCN(CC)CCNC(=O)C(=O)Nc1ccc(C(=O)OC)cc1,-0.4,-0.6,+,-0.7,-1.6,2.5
O=S(=O)(/N=S1\CC=CCN1S(=O)(=O)c1ccccc1)c1ccccc1 (centres undefined),-0.5,-1.5,-1.8,·,-4.0,-9.6
CC12C(=O)N(Cc3ccco3)C(=O)C1C1c3ccccc3C2c2ccccc21 (centres undefined),1.3,·,102.8*,2.4,-0.1,-7.9
CCC(C)N(C(=O)CSc1nnc(-c2ccco2)n1C)C1CCS(=O)(=O)C1 (centres undefined),4.1,-1.7,0.6,-0.4,2.7,8.2
Cc1ccc(CNC(=O)Cn2nnc(C(=O)Nc3cccc(C)c3C)c2N)cc1,5.8,-1.1,-4.1,0.3,-4.3,6.4
Cc1cccc(N2CCN(CC3CCCCC3)CC2)c1C,-5.5,-1.1,47.2*,3.3,6.3,11.4
O=Nc1c(-c2c(O)[nH]c3cc(Br)ccc23)[nH]c2ccccc12,-5.5,0.7,2.3,12.0,-5.1,-12.8
Cc1ccc2nc(N3C(=O)C(O)=C(C(=O)c4ccc(C)o4)C3c3ccc(O)cc3)sc2c1 (centres undefined),-3.1,-6.0,-3.5,0.7,0.7,-6.1
O=C(NCc1ccc2c(c1)OCO2)c1ccc(Cl)nc1,-2.0,-0.1,98.9*,1.6,-1.7,-12.0
COc1ccc(CCn2c(=S)[nH]c3ccc(N4CCOCC4)cc3c2=O)cc1OC,-1.9,20.4,128.4*,4.2,1.4,1.3
CCOC(=O)/C(C#N)=C1/SC(CC)C(=O)N1c1ccc(C)cc1 (centres undefined),-2.6,-0.5,55.8*,-1.1,-0.6,1.6
CCCCc1ccc(S(=O)(=O)Nc2nnc(C)s2)cc1,2.4,-4.7,51.9*,0.3,-1.9,-1.9
Cc1ccc(C)c(N2CCN(C(=O)c3ccc(Cl)c(NC4=NC5CS(=O)(=O)CC5S4)c3)CC2)c1 (centres undefined),0.4,-2.6,-6.6,0.4,-3.9,-10.1
